Results: ChEMBL document CHEMBL4145650, “Napabucasin and Related Heterocycle-Fused Naphthoquinones as STAT3 Inhibitors with Antiproliferative Activity against Cancer Cells” (J Nat Prod, 2018)
pEC50, pIC50: −log10 of the molar value. Activity calls are given as the source filed them. The rule behind the calls is not given here.

Experiments:
[1] = test system: MDA-MB-231; test: Cell cycle arrest in human MDA-MB-231 cells assessed as accumulation at G2 phase at 3 uM measured after 24 hrs by propidium iodide staining based flow cytometry (reference value: 23%); format: functional
[2] = test system: MDA-MB-231; test: Cell cycle arrest in human MDA-MB-231 cells assessed as accumulation at sub-G0 phase at 30 uM measured after 24 hrs by propidium iodide staining based flow cytometry (reference value: 3%); format: functional
[3] = test system: MDA-MB-231; test: Cell cycle arrest in human MDA-MB-231 cells assessed as accumulation at G1 phase at 3 uM measured after 24 hrs by propidium iodide staining based flow cytometry (reference value: 62%); format: functional
[4] = test system: MDA-MB-231; test: Induction of apoptosis in human MDA-MB-231 cells assessed as early apoptotic cells at 10 umol/L measured after 8 hrs by annexin-V-FITC/7-AAD staining based flow cytometric analysis relative to control; format: functional
[5] = test system: MDA-MB-231; test: Cell cycle arrest in human MDA-MB-231 cells assessed as accumulation at S phase at 1 uM measured after 24 hrs by propidium iodide staining based flow cytometry (reference value: 12%); format: functional
[6] = test system: MDA-MB-231; test: Induction of apoptosis in human MDA-MB-231 cells assessed as early apoptotic cells at 10 umol/L measured after 6 hrs by annexin-V-FITC/7-AAD staining based flow cytometric analysis relative to control; format: functional
[7] = test system: MDA-MB-231; test: Induction of superoxide generation in human MDA-MB-231 cells at 5 umol/L measured after 24 hrs in presence of NQO1 inhibitor dicoumarol by DHE staining based flow cytometry; format: functional, cell-based
Procedure, shortened: (§1)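 Cells were treated with compound at 5 μmol/L or DMSO for 24 h, with or without dicoumarol preincubation (5 μmol/L, 30 min), then stained with DHE for 30 min. 2-OH-DHE fluorescence was read by flow cytometry and expressed relative to vehicle control. At least three independent measurements.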

[8] = test system: MDA-MB-231; test: Induction of apoptosis in human MDA-MB-231 cells assessed as viable cells at 10 umol/L measured after 4 hrs by annexin-V-FITC/7-AAD staining based flow cytometric analysis (reference value: 97 to 98%); format: functional; settings: MDA-MB-231, 4 h, read-out: Activity
[9] = test system: MDA-MB-231; test: Cell cycle arrest in human MDA-MB-231 cells assessed as accumulation at G1 phase at 10 uM measured after 24 hrs by propidium iodide staining based flow cytometry (reference value: 62%); format: functional
[10] = test system: MDA-MB-231; test: Antiproliferative activity against human MDA-MB-231 cells measured after 48 hrs by MTT assay; format: functional, cell-based; settings: MDA-MB-231, 48 h
Procedure, shortened: (§2)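 Cells kept in 10% FBS medium with penicillin/streptomycin/L-glutamine at 37 °C, 5% CO2 (MDA-MB-231 in DMEM, K562 in RPMI 1640). Viability read by MTT reduction to formazan after 48 h of exposure. IC50 obtained by nonlinear regression against vehicle control, given as mean ±SD of three independent experiments (n = 2 where footnoted).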

[11] = test system: MDA-MB-231; test: Induction of apoptosis in human MDA-MB-231 cells assessed as early apoptotic cells at 10 umol/L measured after 24 hrs by annexin-V-FITC/7-AAD staining based flow cytometric analysis relative to control; format: functional
[12] = test system: MDA-MB-231; test: Cell cycle arrest in human MDA-MB-231 cells assessed as accumulation at G2 phase at 1 uM measured after 24 hrs by propidium iodide staining based flow cytometry (reference value: 23%); format: functional
[13] = test system: MDA-MB-231; test: Induction of apoptosis in human MDA-MB-231 cells assessed as late apoptotic cells at 10 umol/L measured after 24 hrs by annexin-V-FITC/7-AAD staining based flow cytometric analysis relative to control; format: functional
[14] = test system: MDA-MB-231; test: Cell cycle arrest in human MDA-MB-231 cells assessed as accumulation at sub-G0 phase at 3 uM measured after 24 hrs by propidium iodide staining based flow cytometry (reference value: 3%); format: functional
[15] = test system: MDA-MB-231; test: Induction of apoptosis in human MDA-MB-231 cells assessed as late apoptotic cells at 10 umol/L measured after 6 hrs by annexin-V-FITC/7-AAD staining based flow cytometric analysis relative to control; format: functional
[16] = test system: MDA-MB-231; test: Cell cycle arrest in human MDA-MB-231 cells assessed as accumulation at S phase at 3 uM measured after 24 hrs by propidium iodide staining based flow cytometry (reference value: 12%); format: functional
[17] = test system: MDA-MB-231; test: Cell cycle arrest in human MDA-MB-231 cells assessed as accumulation at sub-G0 phase at 10 uM measured after 24 hrs by propidium iodide staining based flow cytometry (reference value: 3%); format: functional
[18] = test system: MDA-MB-231; test: Induction of apoptosis in human MDA-MB-231 cells assessed as viable cells at 10 umol/L measured after 2 hrs by annexin-V-FITC/7-AAD staining based flow cytometric analysis (reference value: 97 to 98%); format: functional; settings: MDA-MB-231, 2 h, read-out: Activity
[19] = test system: K562; test: Antiproliferative activity against human K562 cells measured after 48 hrs by MTT assay; format: functional, cell-based; settings: K562, 48 h; procedure, shortened: as §2
[20] = test system: MDA-MB-231; test: Induction of apoptosis in human MDA-MB-231 cells assessed as late apoptotic cells at 10 umol/L measured after 8 hrs by annexin-V-FITC/7-AAD staining based flow cytometric analysis relative to control; format: functional
[21] = test system: MDA-MB-231; test: Cell cycle arrest in human MDA-MB-231 cells assessed as accumulation at G2 phase at 10 uM measured after 24 hrs by propidium iodide staining based flow cytometry (reference value: 23%); format: functional
[22] = test system: MDA-MB-231; test: Cell cycle arrest in human MDA-MB-231 cells assessed as accumulation at G1 phase at 30 uM measured after 24 hrs by propidium iodide staining based flow cytometry (reference value: 62%); format: functional
[23] = test system: MDA-MB-231; test: Induction of apoptosis in human MDA-MB-231 cells assessed as viable cells at 10 umol/L measured after 8 hrs by annexin-V-FITC/7-AAD staining based flow cytometric analysis (reference value: 97 to 98%); format: functional; settings: MDA-MB-231, 8 h, read-out: Activity
[24] = test system: MDA-MB-231; test: Cell cycle arrest in human MDA-MB-231 cells assessed as accumulation at S phase at 10 uM measured after 24 hrs by propidium iodide staining based flow cytometry (reference value: 12%); format: functional
[25] = test system: MDA-MB-231; test: Cell cycle arrest in human MDA-MB-231 cells assessed as accumulation at S phase at 30 uM measured after 24 hrs by propidium iodide staining based flow cytometry (reference value: 12%); format: functional
[26] = test system: MDA-MB-231; test: Induction of superoxide generation in human MDA-MB-231 cells at 5 umol/L measured after 24 hrs by DHE staining based flow cytometry; format: functional, cell-based; procedure, shortened: as §1
[27] = test system: MDA-MB-231; test: Cell cycle arrest in human MDA-MB-231 cells assessed as accumulation at sub-G0 phase at 1 uM measured after 24 hrs by propidium iodide staining based flow cytometry (reference value: 3%); format: functional
[28] = test system: MDA-MB-231; test: Induction of apoptosis in human MDA-MB-231 cells assessed as viable cells at 10 umol/L measured after 6 hrs by annexin-V-FITC/7-AAD staining based flow cytometric analysis (reference value: 97 to 98%); format: functional; settings: MDA-MB-231, 6 h, read-out: Activity
[29] = test system: MDA-MB-231; test: Induction of apoptosis in human MDA-MB-231 cells assessed as viable cells at 10 umol/L measured after 24 hrs by annexin-V-FITC/7-AAD staining based flow cytometric analysis (reference value: 97 to 98%); format: functional; settings: MDA-MB-231, 24 h, read-out: Activity
[30] = test system: K562; test: Induction of superoxide generation in human K562 cells at 5 umol/L measured after 24 hrs in presence of NQO1 inhibitor dicoumarol by DHE staining based flow cytometry; format: functional, cell-based; procedure, shortened: as §1
[31] = test system: MDA-MB-231; test: Cell cycle arrest in human MDA-MB-231 cells assessed as accumulation at G1 phase at 1 uM measured after 24 hrs by propidium iodide staining based flow cytometry (reference value: 62%); format: functional
[32] = test system: MDA-MB-231; test: Cell cycle arrest in human MDA-MB-231 cells assessed as accumulation at G2 phase at 30 uM measured after 24 hrs by propidium iodide staining based flow cytometry (reference value: 23%); format: functional
[33] = target: T1, Signal transducer and activator of transcription 3 (Homo sapiens, UniProt P40763); test: Inhibition of STAT3 phosphorylation at Y705 in human MDA-MB-231 cells assessed as reduction in ratio of phosphorylated STAT3 to total STAT3 level after 4 hrs by HTRF assay; format: cell-based
Procedure, shortened: (§3)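 MDA-MB-231 cells (10^5/well) were left to adhere overnight, serum-starved for 4 h in DMEM, then treated with 0.1–30 μmol/L compound (0.5% final DMSO) for 4 h at 37 °C. Lysates were incubated 24 h at room temperature with Eu-cryptate/d2 antibody pairs for phospho-STAT3 (Y705) or total STAT3. The 665/620 nm HTRF ratio was taken and phospho/total normalized. EC50 was obtained by nonlinear regression.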

[34] = test system: MDA-MB-231; test: Effect on total STAT3 level in human MDA-MB-231 cells at 0.1 to 30 umol/L after 4 hrs by HTRF assay; format: cell-based; settings: mda-mb-231, 4 h; procedure, shortened: as §3
[35] = target: T1, Signal transducer and activator of transcription 3; test: Inhibition of STAT3 phosphorylation at Y705 in human MDA-MB-231 cells after 4 hrs by HTRF assay; format: cell-based; procedure, shortened: as §3
[36] = target: T1, Signal transducer and activator of transcription 3; test: Binding affinity to STAT3 in human MDA-MB-231 cells at 100 uM measured after 1 hr by DARTS-Western blot analysis; format: cell-based
Procedure, shortened: (§4)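 A nondenaturing lysate of MDA-MB-231 cells (M-PER with protease and phosphatase inhibitors) was incubated with compound at 100 μmol/L or DMSO for 1 h at room temperature in the dark. TNC buffer pH 8.0 was added, then thermolysin (1:3000 of protein) for 30 min at room temperature; undigested controls were kept. Run on SDS-PAGE with 10 μg protein per lane, then Western blot with anti-STAT3.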

[37] = target: T1, Signal transducer and activator of transcription 3; test: Binding affinity to STAT3 in human MDA-MB-231 cells at 100 uM treated for 1 hr followed by thermolysin addition measured after 30 mins by DARTS-Western blot analysis; format: cell-based; procedure, shortened: as §4

T1 sequence (P40763 whole entry): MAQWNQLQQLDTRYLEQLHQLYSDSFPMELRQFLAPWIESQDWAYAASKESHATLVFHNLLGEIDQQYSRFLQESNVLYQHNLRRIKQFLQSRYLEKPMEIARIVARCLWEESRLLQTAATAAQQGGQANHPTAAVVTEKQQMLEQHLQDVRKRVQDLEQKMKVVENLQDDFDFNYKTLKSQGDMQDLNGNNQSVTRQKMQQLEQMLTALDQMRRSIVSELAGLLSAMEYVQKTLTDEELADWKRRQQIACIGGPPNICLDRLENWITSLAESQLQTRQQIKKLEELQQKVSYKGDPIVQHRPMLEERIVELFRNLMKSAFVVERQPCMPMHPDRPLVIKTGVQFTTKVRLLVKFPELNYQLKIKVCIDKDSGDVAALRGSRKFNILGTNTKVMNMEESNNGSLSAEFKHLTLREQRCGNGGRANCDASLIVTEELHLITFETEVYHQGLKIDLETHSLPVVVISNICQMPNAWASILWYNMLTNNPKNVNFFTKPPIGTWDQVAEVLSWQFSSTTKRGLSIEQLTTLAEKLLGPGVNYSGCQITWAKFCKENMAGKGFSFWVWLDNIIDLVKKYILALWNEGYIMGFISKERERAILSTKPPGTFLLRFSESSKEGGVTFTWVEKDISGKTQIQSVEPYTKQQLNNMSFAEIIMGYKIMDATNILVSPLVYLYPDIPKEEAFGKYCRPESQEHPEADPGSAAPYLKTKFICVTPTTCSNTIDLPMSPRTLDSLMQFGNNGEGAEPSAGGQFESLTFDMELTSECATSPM

pIC50 [10]	pIC50 [19]	Compound	Activity [1] [%]	Activity [2]	Activity [3] [%]	Activity [5] [%]	Activity [7]	viability at 10 µM [8] [%]	Activity [9] [%]	Activity [11] [%]	Activity [12] [%]	Activity [13] [%]	Activity [14]	Activity [16] [%]	Activity [17]	viability at 10 µM [18] [%]	Activity [21] [%]	Activity [22] [%]	viability at 10 µM [23] [%]	Activity [24] [%]	also measured
5.74	5.55	O=C1C(=O)c2ccoc2-c2ccccc21	25	inactive	59	15	Active	95	60	15	19	54	inactive	15	inactive	96	24	62	87	15	Activity [4]: 6%; Activity [6]: 4%; Activity [15]: 6%; Activity [20]: 8%; Activity [25]: 14%; Activity [26]: Active; Activity [27]: 3%; viability at 10 µM [28]: 91%; viability at 10 µM [29]: 32%; Activity [30]: inactive; Activity [31]: 64%; Activity [32]: 22%
< 5.00	< 5.00	CC1(C)CCC2=C(O1)C(=O)c1ccccc1C2=O [ALPHA-LAPACHONE]																			
5.68	6.00	CC(=O)c1cc2c(o1)C(=O)c1ccccc1C2=O [NAPABUCASIN]	25	3%	56	13	Active	97	56	20	22	19	5%	15	4%	97	26	56	94	14	pEC50 [33]: 5.72; Activity [34]: Non-Toxic; pEC50 [35]: 5.70; Activity [36]: inactive; Activity [25]: 15%; Activity [37]: Active; Activity [26]: Active; Activity [27]: 5%; viability at 10 µM [28]: 96%; viability at 10 µM [29]: 62%; Activity [30]: inactive; Activity [31]: 60%; Activity [32]: 26%
